From ChEMBL document CHEMBL2046351, “Discovery of cyclic sulfone hydroxyethylamines as potent and selective β-site APP-cleaving enzyme 1 (BACE1) inhibitors: structure-based design and in vivo reduction of amyloid β-peptides” (J Med Chem, 2012)

Tests used:
Brain [1] = assay: Drug uptake in APP51/16 transgenic mouse brain at 180 umol/kg, po measured 4 hrs post dosing by LC/MS/MS analysis; type: ADME, organism-based; settings: in vivo
Method in brief: (§1)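 APP51/16 transgenic mice given oral gavage (10 mL/kg); blood and forebrain taken at 4 h postdose. Blood extracted by acetonitrile precipitation; brain homogenized in water, then acetonitrile-precipitated. LC-MS/MS quantitation against weighted linear calibration of analyte/internal standard area ratio.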

MDR1 (human) [2] = assay: Apparent permeability across MDCK cells expressing human MDR1 at 5 uM after 2 hrs by LC-MS analysis; type: ADME, cell-based, Canis lupus familiaris; settings: dog
Method in brief: (§2)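 MDCK cells retrovirally transduced with human MDR1, seeded on transwells ≥3 days; bidirectional transport at 5 μM, 2 h, 37 °C, LC/MS quantitation. Papp = (dQ/dt)/(A·C0), A 0.11 cm2; ER = Papp B>A / Papp A>B. Means of at least three experiments.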

[3] = Blood clearance in C57BL/6 mouse at 2 umol/kg, iv dosed in N-methyl pyrrolidone/blank plasma (10:90 v/v) by LC/MS/MS analysis; type: ADME, organism-based
Method in brief: (§3)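 Male C57BL/6 mice, saphenous vein injection under light anesthesia, 5 mL/kg. Blood at 5, 30 min and 1, 2, 4, 6, 8 h; brain at 5 min, 1, 4, 8 h; n = 3/time. LC-MS/MS after acetonitrile precipitation (brain water-homogenized). Noncompartmental analysis, 1/Y weighting, terminal slope from ≥3 points.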

[4] = Half life in C57BL/6 mouse at 2 umol/kg, iv dosed in N-methyl pyrrolidone/blank plasma (10:90 v/v) by LC/MS/MS analysis; type: ADME, organism-based; method in brief: as §3
[5] = Volume of distribution at steady state in C57BL/6 mouse at 2 umol/kg, iv dosed in N-methyl pyrrolidone/blank plasma (10:90 v/v) by LC/MS/MS analysis; type: ADME, organism-based; settings: read-out: Vdss; method in brief: as §3
[6] = Ratio of drug uptake in brain to blood in C57BL/6 mouse at 60 umol/kg, po dosed in HS15/propylenglycol/citrate buffer, pH 4.75, 50 mM (10/5/85, v/v/v) measured 4 hrs post dosing by LC/MS/MS analysis; type: ADME, organism-based
Method in brief: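 Male C57BL/6 mice received the dose by oral gavage at 10 mL/kg. Blood and brain were collected at 1 and/or 4 h postdose. Brain was homogenised in water, and both matrices were extracted by acetonitrile precipitation and quantified by LC-MS/MS. The ratio is mean brain (nmol/g) over mean blood (nmol/mL) concentration, n = 3.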

Mus musculus [7] = assay: Antialzheimer activity in APP51/16 transgenic mouse expressing human APP51/16Npa and mouse Thy1 assessed as reduction in amyloid beta (1 to 40) reduction at 180 umol/kg, po measured 4 hrs post dosing; type: functional; design: scale not given: the % may be the effect or the level left
Method in brief: (§4)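 Hemizygous APP51/16 mice (human APP751 wild-type under murine Thy-1 cassette, C57BL/6 background) gavaged (10 mL/kg), decapitated at 4 h. Forebrain homogenized in TBS with protease inhibitors, 1% TX-100 extract, spun 100000 rpm 30 min 4 °C. Aβ40 by 6E10 electrochemiluminescence immunoassay against spiked nontransgenic extract standards; C99 by APP-C8 western blot, densitometry. Two-tailed Student's t test versus vehicle.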

[8] = Drug uptake in C57BL/6 mouse blood at 6 umol/kg, po dosed in HS15/propylenglycol/citrate buffer, pH 4.75, 50 mM (10/5/85, v/v/v) measured 1 hr post dosing by LC/MS/MS analysis; type: ADME, organism-based; settings: read-out: Drug uptake
Method in brief: (§5)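 Male C57BL/6 mice dosed by oral gavage, 10 mL/kg. Blood sampled 0.25, 0.5, 1, 2, 4, 6 h; brain at 1 and/or 4 h; n = 3 per time. Blood acetonitrile-precipitated, brain water-homogenized then precipitated; LC-MS/MS with weighted linear calibration.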

Mus musculus [9] = assay: Antialzheimer activity in APP51/16 transgenic mouse expressing human APP51/16Npa and mouse Thy1 assessed as reduction in brain C99 level reduction at 180 umol/kg, po measured 4 hrs post dosing; type: functional; design: scale not given: the % may be the effect or the level left; method in brief: as §4
[10] = Oral bioavailability in C57BL/6 mouse at 6 umol/kg dosed in HS15/propylenglycol/citrate buffer, pH 4.75, 50 mM (10/5/85, v/v/v) by LC/MS/MS analysis; type: ADME, organism-based; settings: in vivo
Method in brief: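 Oral gavage (10 mL/kg) to male C57BL/6 mice with iv reference segment (2 μmol/kg, NMP/blank plasma 10:90). Noncompartmental analysis of LC-MS/MS blood profiles, 1/Y weighting; %F = dose-normalized oral AUC / dose-normalized iv AUC × 100, assuming linear pharmacokinetics between doses.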

[11] = AUC (0 to infinity) in C57BL/6 mouse at 2 umol/kg, iv dosed in N-methyl pyrrolidone/blank plasma (10:90 v/v) by LC/MS/MS analysis; type: ADME, organism-based; design: dose 2 umol/kg, time infinity, route intravenous
Method in brief: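 Male C57BL/6 mice got a single injection into the saphenous vein under light anaesthesia at 5 mL/kg. Blood was taken at 5 and 30 min and 1, 2, 4, 6 and 8 h (n = 3 per time). Blood was extracted by acetonitrile precipitation and quantified by LC-MS/MS against a weighted linear calibration. AUC came from noncompartmental analysis with 1/Y weighting.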

[12] = Drug uptake in APP51/16 transgenic mouse blood at 180 umol/kg, po measured 4 hrs post dosing by LC/MS/MS analysis; type: ADME, organism-based; settings: read-out: Drug uptake; method in brief: as §1
MDR1 (human) [13] = assay: Efflux ratio of permeability from basolateral to apical over apical to basolateral side of MDCK cells expressing human MDR1 at 5 uM after 2 hrs by LC/MS analysis; type: ADME, cell-based, Canis lupus familiaris; settings: dog; method in brief: as §2
[14] = Ratio of drug uptake in brain to blood in C57BL/6 mouse at 60 umol/kg, po dosed in carboxymethyl cellulose 0.5% w/v in water/Tween 80 (99.5/0.5, v/v) measured 4 hrs post dosing by LC/MS/MS analysis; type: ADME, organism-based; method in brief: as §5
[15] = Drug uptake in C57BL/6 mouse blood at 60 umol/kg, po dosed in carboxymethyl cellulose 0.5% w/v in water/Tween 80 (99.5/0.5, v/v) measured 4 hrs post dosing by LC/MS/MS analysis; type: ADME, organism-based; settings: read-out: Drug uptake; method in brief: as §5
[16] = Drug uptake in C57BL/6 mouse blood at 60 umol/kg, po dosed in carboxymethyl cellulose 0.5% w/v in water/Tween 80 (99.5/0.5, v/v) measured 1 hr post dosing by LC/MS/MS analysis; type: ADME, organism-based; settings: read-out: Drug uptake; method in brief: as §5
[17] = Drug uptake in C57BL/6 mouse blood at 6 umol/kg, po dosed in carboxymethyl cellulose 0.5% w/v in water/Tween 80 (99.5/0.5, v/v) measured 1 hr post dosing by LC/MS/MS analysis; type: ADME, organism-based; settings: read-out: Drug uptake; method in brief: as §5
Cathepsin D = Cathepsin D (Homo sapiens, UniProt P07339); assay: Inhibition of human recombinant CatD using Mca-GKPILFFRLK(DNP)-dR-NH2 as substrate after 1 hr by fluorescence analysis
Brain [18] = assay: Drug uptake in C57BL/6 mouse brain at 2 umol/kg, iv dosed in N-methyl pyrrolidone/blank plasma (10:90 v/v) measured 1 hr post dosing by LC/MS/MS analysis; type: ADME, organism-based; settings: in vivo; method in brief: as §3
[19] = Ratio of drug uptake in brain to blood in C57BL/6 mouse at 2 umol/kg, iv dosed in N-methyl pyrrolidone/blank plasma (10:90 v/v) measured 1 hr post dosing by LC/MS/MS analysis; type: ADME, organism-based; method in brief: as §3

Chain of Cathepsin D (P07339 65-162 limits assumed): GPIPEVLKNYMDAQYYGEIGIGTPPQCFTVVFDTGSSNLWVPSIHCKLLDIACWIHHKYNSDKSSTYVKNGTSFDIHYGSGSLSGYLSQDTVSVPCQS
Chain of Cathepsin D (P07339 169-412 limits assumed): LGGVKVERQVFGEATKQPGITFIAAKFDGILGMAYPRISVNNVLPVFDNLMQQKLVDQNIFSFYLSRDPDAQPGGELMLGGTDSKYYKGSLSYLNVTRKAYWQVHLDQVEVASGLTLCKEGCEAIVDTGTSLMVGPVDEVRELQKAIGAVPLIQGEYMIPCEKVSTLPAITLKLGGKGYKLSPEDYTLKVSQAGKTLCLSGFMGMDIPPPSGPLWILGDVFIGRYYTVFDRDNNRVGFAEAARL

Compound	Drug uptake (Brain [1]) [nmol/g]	Papp at 2 h, 5 µM (MDR1 (human) [2]) [nm/s]	clearance [3] [L/h/kg]	half-life [4] [h]	Vd [5] [L/kg]	Kp at 4 h [6]	Activity (Mus musculus [7]) [%]	concentration at 1 h [8] [µM]	Activity (Mus musculus [9]) [%]	bioavailability [10] [%]	AUC(0-inf) [11] [nM·h]	concentration at 4 h [12] [µM]	efflux ratio at 2 h, 5 µM (MDR1 (human) [13])	Kp at 4 h [14]	concentration at 4 h [15] [µM]	concentration at 1 h [16] [µM]	concentration at 1 h [17] [µM]	IC50 (Cathepsin D) [µM]	Drug uptake (Brain [18]) [nmol/g]	Kp at 1 h [19]
CC(C)(C)c1cccc(CN[C@H]2CS(=O)(=O)C[C@@H](Cc3cc(F)c(N)c(OC(C(F)(F)F)C(F)(F)F)c3)[C@@H]2O)c1	1.5	30	4.92	2.9	16.3	0.8	6	0.06	22	32	407	3.7	–	–	–	–	–	–	–	–
CC(C)(C)c1cccc(CN[C@H]2CS(=O)(=O)C[C@@H](Cc3cc(F)c(N)c(OCC(F)(F)F)c3)[C@@H]2O)c1	1.8	250	6.66	1.4	7.2	–	31	–	34	–	300	10.2	5	0.3	1.86	4.1	0.03	0.69	0.11	1.8
